# Calls of active or inactive are those of the source. The rule behind the calls is not given here.
# Experiments:
# [1] = system: Human immunodeficiency virus 1; assay: Antiviral activity against HIV1 3B infected in human MT4 cells assessed as protection against virus-induced cytopathogenicity by MTT assay; format: functional, organism-based; conditions: Human immunodeficiency virus 1, 3B
# [2] = system: Yellow fever virus; assay: Antiviral activity against Yellow fever virus 17D infected in BHK cells assessed as protection against virus-induced cytopathogenicity after 3 to 4 days by MTT assay; format: functional, cell-based
# [3] = system: Poliovirus 1; assay: Antiviral activity against Poliovirus type 1 ATCC VR-1562 infected in African green monkey Vero 76 cells assessed as reduction of virus-plaque formation after 2 days by crystal violet staining; format: functional, organism-based; conditions: Enterovirus C, ATCC VR-1562, Vero, 48 h
# [4] = system: Vaccinia virus; assay: Antiviral activity against Human Vaccinia virus ATCC VR-1549 infected in African green monkey Vero 76 cells assessed as reduction of virus-plaque formation after 3 days by crystal violet staining; format: functional, organism-based; conditions: Orthopoxvirus vaccinia, ATCC VR-1549, Vero, 72 h
# [5] = system: Human alphaherpesvirus 1; assay: Antiviral activity against Human herpesvirus 1 KOS ATCC VR-1493 infected in African green monkey Vero 76 cells assessed as reduction of virus-plaque formation after 3 days by crystal violet staining; format: functional, organism-based; conditions: Human alphaherpesvirus 1, KOS ATCC VR1493, Vero, 72 h
# How it was run: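 Plaque reduction: Vero-76 at 2x10^5 cells/well grown to confluent monolayers, infected 2 h at 50–100 PFU/well; after removing unadsorbed virus, overlay of D-MEM, 1% inactivated FBS, 0.75% methylcellulose with or without serial compound dilutions; 3 days at 37°C, fixed and stained with crystal violet in 50% ethanol, plaques counted; EC50 by linear regression.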
# [6] = system: Staphylococcus aureus; assay: Antimicrobial activity against Staphylococcus aureus ATCC 25923 at 400 ug after 18 hrs by disc-diffusion method; format: functional; conditions: ATCC 25923, 18 h, read-out: IZ
# How it was run: (§1)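 Disc diffusion on Mueller-Hinton II agar per CLSI; 9 mm paper discs loaded with 400 µg compound from DMSO solution, dried, placed on agar; growth inhibition zone diameter read after 18 h at 35°C.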
# [7] = system: Staphylococcus aureus; assay: Antimicrobial activity against Staphylococcus aureus ATCC 29213 at 400 ug after 18 hrs by disc-diffusion method; format: functional; conditions: ATCC 29213, 18 h, read-out: IZ; how it was run: as §1
# [8] = system: Staphylococcus epidermidis; assay: Antimicrobial activity against Staphylococcus epidermidis ATCC 12228 at 400 ug after 18 hrs by disc-diffusion method; format: functional; conditions: for zone of inhibition at 400 µg/disc: ATCC 12228, 18 h, read-out: IZ; how it was run: as §1
# [9] = system: Staphylococcus epidermidis; assay: Antimicrobial activity against Staphylococcus epidermidis ATCC 35984 at 400 ug after 18 hrs by disc-diffusion method; format: functional; conditions: for zone of inhibition at 400 µg/disc: ATCC 35984, 18 h, read-out: IZ; how it was run: as §1
# [10] = system: Bacillus cereus; assay: Antimicrobial activity against Bacillus cereus ATCC 11778 at 400 ug after 18 hrs by disc-diffusion method; format: functional; conditions: ATCC 11778, 18 h, read-out: IZ; how it was run: as §1
# [11] = system: Enterococcus hirae; assay: Antimicrobial activity against Enterococcus hirae ATCC 10541 at 400 ug after 18 hrs by disc-diffusion method; format: functional; conditions: for zone of inhibition at 400 µg/disc: ATCC 10541, 18 h, read-out: IZ; how it was run: as §1
# [12] = system: Enterococcus faecalis; assay: Antimicrobial activity against Enterococcus faecalis ATCC 29212 at 400 ug after 18 hrs by disc-diffusion method; format: functional; conditions: for zone of inhibition at 400 µg/disc: ATCC 29212, 18 h, read-out: IZ; how it was run: as §1
# [13] = system: Micrococcus luteus; assay: Antimicrobial activity against Micrococcus luteus ATCC 10240 at 400 ug after 18 hrs by disc-diffusion method; format: functional; conditions: for zone of inhibition at 400 µg/disc: ATCC 10240, 18 h, read-out: IZ; how it was run: as §1
# [14] = system: Proteus vulgaris; assay: Antimicrobial activity against Proteus vulgaris NCTC 4635 at 400 ug after 18 hrs by disc-diffusion method; format: functional; how it was run: as §1
# [15] = system: Staphylococcus aureus; assay: Antimicrobial activity against Staphylococcus aureus NCTC 4163 after 18 hrs by twofold serial microdilution method; format: functional; conditions: NCTC 4163, 18 h
# [16] = system: Staphylococcus aureus; assay: Antimicrobial activity against Staphylococcus aureus ATCC 25923 after 18 hrs by twofold serial microdilution method; format: functional; conditions: ATCC 25923, 18 h
# [17] = system: Staphylococcus aureus; assay: Antimicrobial activity against hospital methicillin-resistant Staphylococcus aureus 53/05 after 18 hrs by twofold serial microdilution method; format: functional; conditions: 53/05, 18 h
# How it was run: (§2)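 Twofold serial microdilution in Mueller-Hinton broth. Compound stock was made in DMSO and diluted in sterile water. Tested range was 0.125–512 µg/mL. Final inoculum was 10^5 CFU/mL. Plates were incubated 18 h at 35 °C. MIC is the lowest concentration preventing visible growth.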
# [18] = system: Staphylococcus aureus; assay: Antimicrobial activity against hospital methicillin-resistant Staphylococcus aureus 79/05 after 18 hrs by twofold serial microdilution method; format: functional; conditions: 79/05, 18 h; how it was run: as §2
# [19] = system: Staphylococcus aureus; assay: Antimicrobial activity against hospital methicillin-resistant Staphylococcus aureus 80/05 after 18 hrs by twofold serial microdilution method; format: functional; conditions: 80/05, 18 h; how it was run: as §2
# [20] = system: Staphylococcus aureus; assay: Antimicrobial activity against hospital methicillin-resistant Staphylococcus aureus 81/05 after 18 hrs by twofold serial microdilution method; format: functional; conditions: 81/05, 18 h; how it was run: as §2
# [21] = system: Staphylococcus aureus; assay: Antimicrobial activity against hospital methicillin-resistant Staphylococcus aureus 573/11 after 18 hrs by twofold serial microdilution method; format: functional; conditions: 573/11, 18 h; how it was run: as §2
# [22] = system: Staphylococcus epidermidis; assay: Antimicrobial activity against hospital methicillin-resistant Staphylococcus epidermidis 31/04 after 18 hrs by twofold serial microdilution method; format: functional; conditions: 31/04, 18 h; how it was run: as §2
# [23] = system: Staphylococcus aureus; assay: Ratio of ciprofloxacin MIC to compound MIC for hospital methicillin-resistant Staphylococcus aureus 57/05 after 18 hrs by twofold serial microdilution method; format: functional
# How it was run: (§3)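 Ratio of MICs for ciprofloxacin and test agent, each from twofold serial broth microdilution in Mueller-Hinton broth following CLSI guidelines. DMSO stock was diluted in sterile water to 0.125–512 µg/mL, with a final inoculum of 10^5 CFU/mL.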
# [24] = system: Staphylococcus aureus; assay: Ratio of ciprofloxacin MIC to compound MIC for hospital methicillin-resistant Staphylococcus aureus 80/05 after 18 hrs by twofold serial microdilution method; format: functional; how it was run: as §3
# [25] = system: Staphylococcus aureus; assay: Ratio of ciprofloxacin MIC to compound MIC for hospital methicillin-resistant Staphylococcus aureus 522/11 after 18 hrs by twofold serial microdilution method; format: functional; how it was run: as §3
# [26] = system: Staphylococcus epidermidis; assay: Ratio of ciprofloxacin MIC to compound MIC for hospital methicillin-resistant Staphylococcus epidermidis 23/04 after 18 hrs by twofold serial microdilution method; format: functional; how it was run: as §3
# [27] = system: Staphylococcus epidermidis; assay: Ratio of ciprofloxacin MIC to compound MIC for hospital methicillin-resistant Staphylococcus epidermidis 31/04 after 18 hrs by twofold serial microdilution method; format: functional; how it was run: as §3
# [28] = system: Staphylococcus epidermidis; assay: Ratio of ciprofloxacin MIC to compound MIC for hospital methicillin-resistant Staphylococcus epidermidis 62/04 after 18 hrs by twofold serial microdilution method; format: functional; how it was run: as §3
# [29] = system: Staphylococcus epidermidis; assay: Ratio of ciprofloxacin MIC to compound MIC for hospital methicillin-resistant Staphylococcus epidermidis 63/04 after 18 hrs by twofold serial microdilution method; format: functional; how it was run: as §3
# [30] = system: Staphylococcus epidermidis; assay: Ratio of ciprofloxacin MIC to compound MIC for hospital methicillin-resistant Staphylococcus epidermidis 76/04 after 18 hrs by twofold serial microdilution method; format: functional; how it was run: as §3
# [31] = system: Mycobacterium tuberculosis; assay: Antimycobacterial activity against Mycobacterium tuberculosis H37Rv ATCC 25618; format: functional
# How it was run: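 Classical test-tube successive-dilution method in Youmans' modification of Proskauer and Beck liquid medium with 10% bovine serum. Inoculum came from 14-day cultures. DMSO stock was 10 mg/mL, diluted geometrically in medium. Tubes were incubated at 37 °C. Concentrations tested were 3.1, 6.2, 12.5, 25, 50 and 100 µg/ml. MIC is the minimum concentration inhibiting growth relative to compound-free tubes.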
Compound,EC50 [1] [µM],EC50 [2] [µM],EC50 [3] [µM],EC50 [4] [µM],EC50 [5] [µM],zone of inhibition at 400 µg/disc [6] [mm],zone of inhibition at 400 µg/disc [7] [mm],zone of inhibition at 400 µg/disc [8] [mm],zone of inhibition at 400 µg/disc [9] [mm],zone of inhibition at 400 µg/disc [10] [mm],zone of inhibition at 400 µg/disc [13] [mm],inhibition zone (IZ) [14],MIC [15] [µg/mL],MIC [16] [µg/mL],MIC [17] [µg/mL],MIC [18] [µg/mL],MIC [19] [µg/mL],MIC [20] [µg/mL],MIC [21] [µg/mL],MIC [22] [µg/mL],other results
FC(F)(F)c1cccc(NC(S)=Nc2ccc(Cl)c(Cl)c2)c1,> 9,> 9.5,> 16,> 16,> 16,14,15,13,13,13,16,inactive,0.5,0.5,2,2,2,1,1,1,zone of inhibition at 400 µg/disc [11]: 15 mm; zone of inhibition at 400 µg/disc [12]: 12 mm; Ratio [23]: 128; Ratio [24]: 128; Ratio [25]: 128; Ratio [26]: 128; Ratio [27]: 128; Ratio [28]: 128; Ratio [29]: 128; Ratio [30]: 128; MIC [31]: 50 µg/mL
FC(F)(F)c1cccc(NC(=S)Nc2ccc(Cl)cc2)c1,> 6.8,> 10,> 11,> 11,> 11,12,12,–,–,12,–,inactive,8,8,16,16,16,16,8,16,inhibition zone (IZ) [8]: inactive; inhibition zone (IZ) [9]: inactive; inhibition zone (IZ) [11]: inactive; inhibition zone (IZ) [12]: inactive; inhibition zone (IZ) [13]: inactive; Ratio [23]: 128; Ratio [24]: 128; Ratio [25]: 128; Ratio [26]: 128; Ratio [27]: 128; Ratio [28]: 128; Ratio [29]: 128; Ratio [30]: 128; MIC [31]: > 100 µg/mL
FC(F)(F)c1cccc(NC(=S)NCCc2ccccc2)c1,> 8.8,> 29,> 46,> 46,> 46,15,15,14,17,16,15,inactive,8,8,8,16,8,16,16,16,zone of inhibition at 400 µg/disc [11]: 17 mm; inhibition zone (IZ) [12]: inactive; Ratio [23]: 128; Ratio [24]: 128; Ratio [25]: 128; Ratio [26]: 128; Ratio [27]: 128; Ratio [28]: 128; Ratio [29]: 128; Ratio [30]: 128; MIC [31]: 50 µg/mL
Fc1cccc(NC(=S)Nc2cccc(C(F)(F)F)c2)c1,> 20,> 9.4,> 20,> 20,> 20,22,21,19,19,18,21,inactive,4,4,4,8,8,8,8,8,zone of inhibition at 400 µg/disc [11]: 25 mm; zone of inhibition at 400 µg/disc [12]: 14 mm; Ratio [23]: 128; Ratio [24]: 128; Ratio [25]: 128; Ratio [26]: 128; Ratio [27]: 128; Ratio [28]: 128; Ratio [29]: 128; Ratio [30]: 128; MIC [31]: 25 µg/mL
O=C(O)c1cn(C2CC2)c2cc(N3CCNCC3)c(F)cc2c1=O [CIPROFLOXACIN],–,–,–,–,–,26,22,30,32,30,22,–,0.25,0.5,64,64,–,8,64,64,"zone of inhibition at 400 µg/disc [11]: 18 mm; zone of inhibition at 400 µg/disc [12]: 15 mm; zone of inhibition at 400 µg/disc ([14]; NCTC 4635, 18 h, read-out: IZ): 36 mm"
FC(F)(F)c1cccc(NC(S)=NCc2ccccc2)c1,> 45,> 45,> 35,> 35,> 35,19,16,17,13,15,15,inactive,16,16,8,16,16,8,16,16,inhibition zone (IZ) [11]: inactive; inhibition zone (IZ) [12]: inactive; Ratio [23]: 128; Ratio [24]: 128; Ratio [25]: 128; Ratio [26]: 128; Ratio [27]: 128; Ratio [28]: 128; Ratio [29]: 128; Ratio [30]: 128; MIC [31]: 25 µg/mL

# Reference: ChEMBL document CHEMBL3616436, “Synthesis, cytotoxicity and antimicrobial activity of thiourea derivatives incorporating 3-(trifluoromethyl)phenyl moiety” (Eur J Med Chem, 2015)
